Source: ChEMBL document CHEMBL5674883, “The Heterochromatin Landscape in Migrating Cells and the Importance of H3K27me3 for Associated Transcriptome Alterations” (Cells, 2018)

Experiments:
Assay type in all cases: cell-based
[1] = target: T1, RNA polymerase II (Mus musculus) (UniProt P08775+Q8CFI7+P97760+A0A3Q4L2S8+Q80UW8+P61219+P62488+Q923G2+P60898+O08740+Q63871+P62876); assay: Inhibition of RNA polymerase II in mouse B16-F1 migrating cells assessed as fold change in Dido1-RNA stability at 0.1 mM measured by […] analysis relative to control cells
Procedure, shortened: (§1)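 Mouse B16-F1 melanoma cells grown to confluence on fibronectin in DMEM/10% FCS at 37 °C, 7% CO2. Migration induced by multiple scratches and 3 h incubation; unscratched controls. DRB 0.1 mM added 3 h before lysis. RNA from poly A-selected mRNA was sequenced (RNA-seq, three replicates per DRB group). Fold change computed for DRB-treated migrating vs DRB-treated control cells; cutoffs fold change >1.3, FDR <0.05.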

[2] = target: T1, RNA polymerase II (Mus musculus); assay: Inhibition of RNA polymerase II in mouse B16-F1 migrating cells assessed as fold change in Gtf3c4-RNA stability at 0.1 mM measured by ChIP-seq analysis relative to control cells
[3] = target: T1, RNA polymerase II (Mus musculus); assay: Inhibition of RNA polymerase II in mouse B16-F1 migrating cells assessed as fold change in Sh3bgrl3-RNA stability at 0.1 mM measured by […] analysis relative to control cells
[4] = target: T1, RNA polymerase II (Mus musculus); assay: Inhibition of RNA polymerase II in mouse B16-F1 migrating cells assessed as fold change in Abi1-RNA stability at 0.1 mM measured by […] analysis relative to control cells
[5] = target: T1, RNA polymerase II (Mus musculus); assay: Inhibition of RNA polymerase II in mouse B16-F1 migrating cells assessed as fold change in Dpy19l4-RNA stability at 0.1 mM measured by ChIP-seq analysis relative to control cells
[6] = target: T1, RNA polymerase II (Mus musculus); assay: Inhibition of RNA polymerase II in mouse B16-F1 migrating cells assessed as fold change in Tbp-RNA stability at 0.1 mM measured by […] analysis relative to control cells
[7] = target: T1, RNA polymerase II (Mus musculus); assay: Inhibition of RNA polymerase II in mouse B16-F1 migrating cells assessed as fold change in Mex3c-RNA stability at 0.1 mM measured by ChIP-seq analysis relative to control cells
[8] = target: T1, RNA polymerase II (Mus musculus); assay: Inhibition of RNA polymerase II in mouse B16-F1 migrating cells assessed as fold change in Brd2-RNA stability at 0.1 mM measured by […] analysis relative to control cells
[9] = target: T1, RNA polymerase II (Mus musculus); assay: Inhibition of RNA polymerase II in mouse B16-F1 migrating cells assessed as fold change in Cd2ap-RNA stability at 0.1 mM measured by […] analysis relative to control cells; procedure, shortened: as §1
[10] = target: T1, RNA polymerase II (Mus musculus); assay: Inhibition of RNA polymerase II in mouse B16-F1 migrating cells assessed as fold change in Grhpr-RNA stability at 0.1 mM measured by ChIP-seq analysis relative to control cells
[11] = target: T1, RNA polymerase II (Mus musculus); assay: Inhibition of RNA polymerase II in mouse B16-F1 migrating cells assessed as fold change in Zfp966-RNA stability at 0.1 mM measured by […] analysis relative to control cells
[12] = target: T1, RNA polymerase II (Mus musculus); assay: Inhibition of RNA polymerase II in mouse B16-F1 migrating cells assessed as fold change in Efcab7-RNA stability at 0.1 mM measured by ChIP-seq analysis relative to control cells
[13] = target: T1, RNA polymerase II (Mus musculus); assay: Inhibition of RNA polymerase II in mouse B16-F1 migrating cells assessed as fold change in BC004004-RNA stability at 0.1 mM measured by […] analysis relative to control cells
[14] = target: T1, RNA polymerase II (Mus musculus); assay: Inhibition of RNA polymerase II in mouse B16-F1 migrating cells assessed as fold change in Rassf2-RNA stability at 0.1 mM measured by […] analysis relative to control cells
[15] = target: T1, RNA polymerase II (Mus musculus); assay: Inhibition of RNA polymerase II in mouse B16-F1 migrating cells assessed as fold change in Ptbp2-RNA stability at 0.1 mM measured by […] analysis relative to control cells
[16] = target: Histone-lysine N-methyltransferase EZH2 (Mus musculus) (UniProt Q61188); assay: Inhibition of EZH2 in mouse B16-F1 migrating cells assessed as fold change in H3K27me3-buffered regulated Ccdc126-mRNA expression at 3 uM measured by […] analysis relative to control cells
Histone-lysine N-methyltransferase EZH2 (Mus musculus), sequence (Q61188 whole entry): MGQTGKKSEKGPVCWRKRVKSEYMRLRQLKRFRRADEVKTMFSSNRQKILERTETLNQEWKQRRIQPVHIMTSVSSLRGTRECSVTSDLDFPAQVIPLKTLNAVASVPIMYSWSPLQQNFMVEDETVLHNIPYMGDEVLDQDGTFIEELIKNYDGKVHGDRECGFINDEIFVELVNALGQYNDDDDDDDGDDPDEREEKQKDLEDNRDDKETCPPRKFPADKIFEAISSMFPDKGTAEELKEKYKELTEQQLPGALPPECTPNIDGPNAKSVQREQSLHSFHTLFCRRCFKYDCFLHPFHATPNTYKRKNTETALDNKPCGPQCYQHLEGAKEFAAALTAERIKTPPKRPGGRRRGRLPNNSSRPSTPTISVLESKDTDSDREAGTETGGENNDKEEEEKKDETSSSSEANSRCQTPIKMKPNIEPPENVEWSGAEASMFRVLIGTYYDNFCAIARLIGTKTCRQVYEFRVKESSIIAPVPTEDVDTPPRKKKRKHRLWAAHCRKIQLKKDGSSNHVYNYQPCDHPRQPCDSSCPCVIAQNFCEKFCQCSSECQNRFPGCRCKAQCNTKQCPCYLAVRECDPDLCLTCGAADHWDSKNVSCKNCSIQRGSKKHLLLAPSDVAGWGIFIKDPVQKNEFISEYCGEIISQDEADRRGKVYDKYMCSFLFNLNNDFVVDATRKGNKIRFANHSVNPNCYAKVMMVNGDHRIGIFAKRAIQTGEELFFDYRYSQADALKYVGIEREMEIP
Procedure, shortened: (§2)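 Confluent B16-F1 cells on fibronectin-coated plates, cultured at 37 °C and 7% CO2, were scratched at multiple sites to induce migration. They were then held 3 h in growth medium containing 3 µM GSK343, with the inhibitor added 3 h before lysis. Unscratched cells served as controls. Poly A mRNA was analysed by RNA-seq (n=3 GSK343, n=5 controls). Linear models removed batch effects, and buffered genes were those altered only under GSK343 (FDR <0.05, fold change >1.3).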

[17] = target: Histone-lysine N-methyltransferase EZH2 (Mus musculus) (UniProt Q61188); assay: Inhibition of EZH2 in mouse B16-F1 migrating cells assessed as fold change in H3K27me3-buffered regulated Ctxn1-mRNA expression at 3 uM measured by […] analysis relative to control cells; procedure, shortened: as §2
[18] = target: Histone-lysine N-methyltransferase EZH2 (Mus musculus) (UniProt Q61188); assay: Inhibition of EZH2 in mouse B16-F1 migrating cells assessed as fold change in H3K27me3-buffered regulated 4930503L19Rik-mRNA expression at 3 uM measured by […] analysis relative to control cells; procedure, shortened: as §2
[19] = target: Histone-lysine N-methyltransferase EZH2 (Mus musculus) (UniProt Q61188); assay: Inhibition of EZH2 in mouse B16-F1 migrating cells assessed as fold change in H3K27me3-dependent regulated Cxxc5-mRNA expression at 3 uM measured by […] analysis relative to control cells
Procedure, shortened: (§3)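 Confluent B16-F1 cells on fibronectin-coated plates were scratched at multiple sites, washed once with DMEM and left to migrate 3 h in growth medium (37 °C, 7% CO2); unscratched cells served as control. GSK343 (3 µM) was added 3 h before lysis. Poly A mRNA was sequenced (RNA-seq), with 5 replicates for untreated and 3 for treated cells. Differential expression was called by linear model with batch correction, at FDR <0.05 and fold change ≥1.3.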

[20] = target: Histone-lysine N-methyltransferase EZH2 (Mus musculus) (UniProt Q61188); assay: Inhibition of EZH2 in mouse B16-F1 migrating cells assessed as fold change in H3K27me3-independent regulated Maff-mRNA expression at 3 uM measured by […] analysis relative to control cells; procedure, shortened: as §3
[21] = target: Histone-lysine N-methyltransferase EZH2 (Mus musculus) (UniProt Q61188); assay: Inhibition of EZH2 in mouse B16-F1 migrating cells assessed as fold change in H3K27me3-independent regulated Eva1a-mRNA expression at 3 uM measured by […] analysis relative to control cells; procedure, shortened: as §3
[22] = target: Histone-lysine N-methyltransferase EZH2 (Mus musculus) (UniProt Q61188); assay: Inhibition of EZH2 in mouse B16-F1 migrating cells assessed as fold change in H3K27me3-buffered regulated Sltm-mRNA expression at 3 uM measured by ChIP-seq analysis relative to control cells; procedure, shortened: as §3
[23] = target: Histone-lysine N-methyltransferase EZH2 (Mus musculus) (UniProt Q61188); assay: Inhibition of EZH2 in mouse B16-F1 migrating cells assessed as fold change in H3K27me3-independent regulated Serpinb8-mRNA expression at 3 uM measured by […] analysis relative to control cells; procedure, shortened: as §3
[24] = target: Histone-lysine N-methyltransferase EZH2 (Mus musculus) (UniProt Q61188); assay: Inhibition of EZH2 in mouse B16-F1 migrating cells assessed as fold change in H3K27me3-buffered regulated Tet2-mRNA expression at 3 uM measured by ChIP-seq analysis relative to control cells; procedure, shortened: as §3

OC[C@H]1O[C@@H](n2cnc3cc(Cl)c(Cl)cc32)[C@H](O)[C@@H]1O
log2FC [1]: -0.53
log2FC [2]: -0.54
log2FC [3]: 0.55
log2FC [4]: -0.62
log2FC [5]: -0.58
log2FC [6]: -0.56
log2FC [7]: -0.71
log2FC [8]: -0.66
log2FC [9]: -0.57
log2FC [10]: 1.02
log2FC [11]: -0.82
log2FC [12]: -0.79
log2FC [13]: 0.39
log2FC [14]: -0.48
log2FC [15]: -0.56

CCCc1cc(C)[nH]c(=O)c1CNC(=O)c1cc(-c2ccnc(N3CCN(C)CC3)c2)cc2c1cnn2C(C)C
log2FC [16]: -0.49
log2FC [17]: 0.43
log2FC [18]: -0.64
log2FC [19]: 0.23
log2FC [20]: 0.76
log2FC [21]: 0.84
log2FC [22]: -0.45
log2FC [23]: 0.81
log2FC [24]: -0.48
